The text below walks through data of ChEMBL document CHEMBL1128298, “Synthesis and evaluation of pharmacological and pharmacokinetic properties of monopropyl analogs of 5-, 7-, and 8-[[(trifluoromethyl)sulfonyl]oxy]-2-aminotetralins: central dopamine and serotonin receptor activity” (J Med Chem, 1995).

Activity calls are given as the source filed them. The calls are words filed in the database; no cut-off is given here.

In series [1] the target is T1, D(2) dopamine receptor (Homo sapiens, UniProt P14416). As to the kind of experiment: In vitro binding affinity towards Dopamine receptor D2 by using [3H]spiperone as radioligand.
Series [2] has as its target T2, 5-hydroxytryptamine receptor 1D (Homo sapiens, UniProt P28221). As to the kind of experiment: In vitro binding affinity towards 5-hydroxytryptamine 1D receptor alpha by using [3H]5-HT as radioligand.
Series [3] deals with T3, 5-hydroxytryptamine receptor 1A (Mus musculus, UniProt Q64264).
T3 sequence (Q64264 whole entry): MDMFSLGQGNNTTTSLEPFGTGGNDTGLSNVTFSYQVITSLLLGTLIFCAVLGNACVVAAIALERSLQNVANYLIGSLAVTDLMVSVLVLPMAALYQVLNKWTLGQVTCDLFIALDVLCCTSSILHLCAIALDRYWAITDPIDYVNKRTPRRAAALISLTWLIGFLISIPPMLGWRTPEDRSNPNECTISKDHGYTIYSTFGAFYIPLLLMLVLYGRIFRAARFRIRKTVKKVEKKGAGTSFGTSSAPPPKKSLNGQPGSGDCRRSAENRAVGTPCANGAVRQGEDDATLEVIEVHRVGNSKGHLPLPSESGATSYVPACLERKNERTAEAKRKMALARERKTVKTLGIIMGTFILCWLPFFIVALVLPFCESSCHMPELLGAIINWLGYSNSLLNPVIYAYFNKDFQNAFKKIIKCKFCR
Briefly: In vitro binding affinity towards 5-hydroxytryptamine 1A receptor by using [3H]-8-OH-DPAT as radioligand. In short, it runs like this: (§1)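 Radioligand competition binding at cloned mammalian receptors expressed in CHO-K1 cells, 1 h at room temperature, pH 7.4. Ligands: 5-HT1A [3H]-8-OH-DPAT 1 nM in 50 mM Tris/10 mM MgCl2. 5-HT1Dα/β [3H]-5-HT 1.7 nM in Tris/MgCl2/EDTA/0.1% ascorbate. D2 [3H]U86170 1 nM in 20 mM HEPES/10 mM MgSO4. D3 [3H]spiperone 0.5 nM in HEPES/MgCl2/NaCl/EDTA. Filtration and scintillation counting; 11 concentrations in duplicate; IC50 by nonlinear fit converted to Ki via Cheng–Prusoff.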

The target of series [4] is T1, D(2) dopamine receptor.
The next series has as its target D(3) dopamine receptor (Homo sapiens, UniProt P35462). Briefly: In vitro binding affinity towards Dopamine receptor D3 by using [3H]spiperone as radioligand. Summed up: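 Radioligand competition binding at cloned mammalian receptors expressed in CHO-K1 cells, 1 h at room temperature, pH 7.4. D2 [3H]U86170 1 nM in 20 mM HEPES/10 mM MgSO4. D3 [3H]spiperone 0.5 nM in HEPES/MgCl2/NaCl/EDTA. Filtration and scintillation counting; 11 concentrations in duplicate; IC50 by nonlinear fit converted to Ki via Cheng–Prusoff.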

For series [5], the system named is Rattus norvegicus. Briefly: […] decrease in the accumulation of DOPA (3,4-dihydroxyphenylalanine) in rat striatal brain; partial response at 50 uM/Kg. It is filed as functional, organism-based. Summed up: (§2)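 Male Sprague-Dawley rats (200–300 g) pretreated with reserpine 5 mg/kg sc 18 h before test drug. Test drug sc 60 min and NSD 1015 30 min before decapitation. DOPA and 5-HTP in limbic, striatal and hemispheral brain areas determined by HPLC with electrochemical detection. ED50 (µmol/kg) is the dose producing half-maximal decrease, from sigmoidal fit to dose–response curves, with 95% confidence limits.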

The nature of series [6]: Plasma clearance was determined for the compound in rats. The series is classed as ADME, organism-based. As to conditions: rat. Summed up: (§3)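 Rats with arterial catheters, dosed 24 h after surgery. Dosing po by gavage after 18 h fast, or iv; doses 25 µmol/kg po and 5 µmol/kg iv. Blood sampled 5 min–12 h and analysed by GC-MS after dichloromethane extraction at pH 11, in duplicate. Bioavailability from po/iv AUC ratio; half-life estimated graphically from the elimination phase after oral dosing.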

In series [7] the test system is Rattus norvegicus. As to the kind of experiment: […] decrease in the accumulation of DOPA (3,4-dihydroxyphenylalanine) in rat hemispheral brain; partial response at 50 uM/Kg. The series is classed as functional, organism-based. Summed up:
as §2

The species named for series [8] is Rattus norvegicus. Briefly: […] decrease in the accumulation of 5-HTP (5-Hydroxytryptophan) in rat hemispheral brain. It is filed as functional. Summed up: as §2
The target of series [9] is T2, 5-hydroxytryptamine receptor 1D. Briefly: In vitro binding affinity towards 5-hydroxytryptamine 1D receptor alpha by using [3H]-5-HT as radioligand.
Series [10] is described as follows: Plasma half life was determined in rats. It is filed as ADME, organism-based. As to conditions: rat. Summed up:
as §3

For series [11], the system named is Rattus norvegicus. As to the kind of experiment: […] decrease in the accumulation of DOPA (3,4-dihydroxyphenylalanine) in rat limbic brain; partial response at 50 uM/Kg. The series is classed as functional, organism-based. Summed up: as §2
The nature of series [12]: Oral bioavailability in rat. It is filed as ADME, organism-based. As to conditions: in vivo. In short, it runs like this:
as §3

The test system of series [13] is Rattus norvegicus. Briefly: uM/kg. The series is classed as functional.
Series [14] deals with Rattus norvegicus. Briefly: […] decrease in the accumulation of 5-HTP (5-Hydroxytryptophan) in non pretreated rat striatal brain at dose 0.25 umol/kg. The arrangement: scale not given: the % may be the effect or the level left. It is filed as functional. In short, it runs like this:
(§4)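 Male Sprague-Dawley rats (200–300 g) without reserpine. Test drug sc, or po by gavage after 18 h fast. NSD 1015 decarboxylase inhibition before decapitation. DOPA and 5-HTP in limbic and striatal regions measured by HPLC-electrochemical detection. Results given as percent of saline controls, mean ± SEM, n = 16 controls and 4 treated.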

The subject of series [15] is Rattus norvegicus. Briefly: behavioral syndrome(flat body posture and forepaw treading) at 0.25 µmol/kg.
The species entered for series [16] is Rattus norvegicus. As to the kind of experiment: post-synaptic activity was determined by locomotor activity (LMA) in Non pretreated rats. The series is classed as functional. In short, it runs like this: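 Nonpretreated male Sprague-Dawley rats; test drug sc in the neck or po by gavage, n = 4. Placed singly in photocell motility meters immediately after dosing; activity recorded for 30 min. Results expressed as percent of saline controls.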

The test system of series [17] is Rattus norvegicus. As to the kind of experiment: […] decrease in the accumulation of DOPA (3,4-dihydroxyphenylalanine) in non pretreated rat striatal brain at dose 0.25 umol/kg. It is filed as functional. The arrangement: scale not given: the % may be the effect or the level left. Summed up:
as §4

Series [18] deals with Rattus norvegicus. As to the kind of experiment: […] decrease in the accumulation of 5-HTP (5-Hydroxytryptophan) in non pretreated rat limbic brain at dose 0.25 umol/kg. Also on record: scale not given: the % may be the effect or the level left. The series is classed as functional. In short, it runs like this: as §4
For series [19], the species on record is Rattus norvegicus. Briefly: […] decrease in the accumulation of 5-HTP (5-Hydroxytryptophan) in rat striatal brain. It is filed as functional. Summed up:
as §2

Series [20] has as its system Rattus norvegicus. Briefly: […] decrease in the accumulation of DOPA (3,4-dihydroxyphenylalanine) in non pretreated rat limbic brain at dose 0.25 umol/kg. It is filed as functional. Also on record: scale not given: the % may be the effect or the level left. Summed up:
as §4

Series [21] has as its system Rattus norvegicus. Briefly: behavioral syndrome(flat body posture and forepaw treading) at 0.25 umol/Kg.
Series [22] addresses T1, D(2) dopamine receptor. As to the kind of experiment: In vitro binding affinity towards dopamine D2 receptor by using [3H]U-86170 as radioligand. In short, it runs like this:
as §1

Series [23] has as its system Rattus norvegicus. As to the kind of experiment: […] decrease in the accumulation of DOPA (3,4-dihydroxyphenylalanine) in rat hemispheral brain;Inactive at 50 uM/Kg. It is filed as functional, organism-based. Summed up:
as §2

In series [24] the test system is Rattus norvegicus. Briefly: […] decrease in the accumulation of DOPA (3,4-dihydroxyphenylalanine) in rat limbic brain;Inactive at 50 uM/Kg. The series is classed as functional, organism-based. In short, it runs like this: as §2
In series [25] the target is T2, 5-hydroxytryptamine receptor 1D. As to the kind of experiment: In vitro binding affinity towards 5-HT1D alpha receptor by using [3H]5-HT as radioligand. Summed up: as §1
Series [26] relates to Rattus norvegicus. Briefly: (§5) […] decrease in the accumulation of 5-HTP (5-uM/Kg. The series is classed as functional, organism-based.
Series [27] concerns Rattus norvegicus. As to the kind of experiment: […] decrease in the accumulation of DOPA (3,4-dihydroxyphenylalanine) in rat striatal brain;Inactive at 50 uM/Kg. It is filed as functional, organism-based. In short, it runs like this: as §2
For series [28], the system named is Rattus norvegicus. Described as §5. The series is classed as functional, organism-based. The source holds these as a separate data set.
The species entered for series [29] is Rattus norvegicus. Briefly: post-synaptic activity was determined by locomotor activity (LMA) in reserpine pretreated rats and no. of counts/30 min was reported (***p<0.005). It is filed as functional.

T2 sequence (P28221 whole entry): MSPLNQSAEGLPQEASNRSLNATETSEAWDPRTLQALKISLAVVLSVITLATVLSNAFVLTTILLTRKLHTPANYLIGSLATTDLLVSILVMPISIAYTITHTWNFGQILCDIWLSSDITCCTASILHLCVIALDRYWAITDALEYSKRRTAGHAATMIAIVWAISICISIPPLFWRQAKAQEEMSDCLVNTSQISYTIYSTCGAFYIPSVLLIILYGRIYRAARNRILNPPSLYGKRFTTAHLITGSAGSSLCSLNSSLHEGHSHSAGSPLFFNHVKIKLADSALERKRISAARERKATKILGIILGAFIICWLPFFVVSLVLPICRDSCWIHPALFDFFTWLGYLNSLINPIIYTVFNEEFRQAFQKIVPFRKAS
T1 sequence (P14416 whole entry): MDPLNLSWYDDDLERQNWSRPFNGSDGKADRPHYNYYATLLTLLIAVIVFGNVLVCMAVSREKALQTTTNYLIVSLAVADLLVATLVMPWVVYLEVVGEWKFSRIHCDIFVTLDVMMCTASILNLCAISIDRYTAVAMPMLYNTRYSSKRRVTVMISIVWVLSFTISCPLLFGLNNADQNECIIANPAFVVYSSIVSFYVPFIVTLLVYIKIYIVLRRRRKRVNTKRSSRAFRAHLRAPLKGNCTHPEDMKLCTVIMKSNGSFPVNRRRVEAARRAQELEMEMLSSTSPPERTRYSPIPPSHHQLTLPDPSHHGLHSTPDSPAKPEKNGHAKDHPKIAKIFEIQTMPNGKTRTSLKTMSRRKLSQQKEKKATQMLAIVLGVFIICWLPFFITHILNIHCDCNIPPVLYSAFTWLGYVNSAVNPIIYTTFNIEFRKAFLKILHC
Sequence of D(3) dopamine receptor (P35462 whole entry): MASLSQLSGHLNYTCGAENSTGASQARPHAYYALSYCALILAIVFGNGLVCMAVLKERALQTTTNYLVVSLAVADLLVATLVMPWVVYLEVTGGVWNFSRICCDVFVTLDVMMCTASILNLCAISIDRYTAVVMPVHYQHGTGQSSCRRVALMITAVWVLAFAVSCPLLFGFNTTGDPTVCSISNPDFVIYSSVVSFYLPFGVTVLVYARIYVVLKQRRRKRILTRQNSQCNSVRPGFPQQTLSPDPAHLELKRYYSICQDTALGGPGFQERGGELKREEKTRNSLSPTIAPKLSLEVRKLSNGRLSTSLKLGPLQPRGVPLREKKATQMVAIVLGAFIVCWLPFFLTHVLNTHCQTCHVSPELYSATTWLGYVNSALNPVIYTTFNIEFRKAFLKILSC

In the case of `CCCNC1CCc2cccc(OS(=O)(=O)C(F)(F)F)c2C1` (racemic), the Ki on D(2) dopamine receptor [1] is more than 413 nM; in series [2], 15 nM; in series [3], 2.8 nM; at D(2) dopamine receptor [4] it was 108 nM; on D(3) dopamine receptor it was 691 nM.
For the compound `CCCN(CCC)C1CCc2cccc(OS(=O)(=O)C(F)(F)F)c2C1` (racemic), the 50% effective dose (ED50) entry in the series with Rattus norvegicus [5] is “Weak activity”; with Rattus norvegicus [7] it was “Weak activity”; in the series listed under Rattus norvegicus [8], 13.8 µmol/kg; in the series on Rattus norvegicus [11], “Weak activity”. Besides, the Ki at D(2) dopamine receptor [1] was more than 413 nM; in series [2], 12 nM; in [3], 0.8 nM; on D(2) dopamine receptor [4], 62 nM; at D(3) dopamine receptor, 273 nM; in series [9], 127 nM. In series [6], the clearance amounted to 57 mL/min/kg. The same compound displayed a half-life in [10] of 1.5 h. This compound displayed a bioavailability in series [12] of 11.2%.
For the compound `CCCN(CCC)[C@@H]1CCc2cccc(O)c2C1`, the “No. of rats displaying DA syndrome” value in the series with Rattus norvegicus [13] turned out to be 0. Besides, the ED50 result in the series on Rattus norvegicus [5] is “Weak activity”; with Rattus norvegicus [7], “Weak activity”; in the series listed under Rattus norvegicus [19], 0.047 µmol/kg; in the series filed under Rattus norvegicus [8], 0.05 µmol/kg; with Rattus norvegicus [11], “Weak activity”. In addition, the Control came out at 48% in the series on Rattus norvegicus [14], 80% in the series on Rattus norvegicus [17], 50% with Rattus norvegicus [18] and 94% in the series with Rattus norvegicus [20]. In series [3], this compound came in with an inhibition constant Ki of 0.5 nM. Moreover, the “No. of rats with 5-HT syndrome” value in the series on Rattus norvegicus [15] and with Rattus norvegicus [21] was 4 each time. Further, in the series listed under Rattus norvegicus [16], the “Locomotor activity (% of saline control)” value was determined as 64%. In addition, in series [10], the half-life is 1.2 h. The same compound gave a bioavailability in series [12] of 2.4%.
As to `CCCN[C@@H]1CCc2ccc(OS(=O)(=O)C(F)(F)F)cc2C1.Cl`, the “No. of rats displaying DA syndrome” value with Rattus norvegicus [13] was determined as 4. The Ki at D(2) dopamine receptor [22] is 50 nM; in series [25], 125 nM; in series [3], 222 nM; at D(3) dopamine receptor it was 359 nM; in series [9] it was 340 nM. The ED50 entry in the series with Rattus norvegicus [23], in the series with Rattus norvegicus [24] and in the series with Rattus norvegicus [27] was “inactive” each time. The median effective dose (ED50) entry in the series on Rattus norvegicus [26] and in the series with Rattus norvegicus [28] was “Weak activity” in each case. Further, the Counts/30 min in the series filed under Rattus norvegicus [29] was 2153.
